≈ marks a conversion by molar mass, not a printed value.
What was measured:
[1] = molecular target: T1, Bifunctional epoxide hydrolase 2 (Homo sapiens, UniProt P34913); assay: Inhibition of human soluble epoxide hydrolase by kinetic fluorescent assay
T1 sequence (P34913 whole entry): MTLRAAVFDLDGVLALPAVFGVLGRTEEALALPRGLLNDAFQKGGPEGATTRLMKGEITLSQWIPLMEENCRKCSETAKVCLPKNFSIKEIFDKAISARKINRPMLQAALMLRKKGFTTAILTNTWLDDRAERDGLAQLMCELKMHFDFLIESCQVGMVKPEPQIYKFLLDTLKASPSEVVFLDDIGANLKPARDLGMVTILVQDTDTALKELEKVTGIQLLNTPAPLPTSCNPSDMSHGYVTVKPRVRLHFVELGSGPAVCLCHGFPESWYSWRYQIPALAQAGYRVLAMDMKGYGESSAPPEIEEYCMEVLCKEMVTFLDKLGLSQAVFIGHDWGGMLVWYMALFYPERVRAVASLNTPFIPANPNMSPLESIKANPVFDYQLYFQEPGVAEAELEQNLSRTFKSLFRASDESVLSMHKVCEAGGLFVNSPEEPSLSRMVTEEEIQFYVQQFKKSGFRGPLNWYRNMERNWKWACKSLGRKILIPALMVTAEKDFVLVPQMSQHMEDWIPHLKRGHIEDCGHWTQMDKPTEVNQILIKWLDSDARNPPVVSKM
Procedure, shortened: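 Human sEH enzyme, kinetic fluorescence read-out; each value is the mean of three separate experiments.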

[2] = Solubility of the compound in 0.1 M sodium phosphate buffer at pH 7.4; format: physicochemical
Procedure, shortened: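 Measured in 0.1 M sodium phosphate buffer, pH 7.4, with 1% DMSO present.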

Structure (SMILES): O=C(NCCCCCCCCNC(=O)NC1CC2CCC1C2)NC1CC2CCC1C2 (stereo not given)
- IC50 [1]: 0.4 nM

Structure (SMILES): O=C(NCCCCNC(=O)NC1CC2CCC1C2)NC1CC2CCC1C2 (stereo not given)
- solubility ([2]; buffer): 75 µM (≈ 27.2 µg/mL)
- IC50 [1]: 11.8 nM

Structure (SMILES): O=C(NCCCCCCNC(=O)NCc1ccco1)NCc1ccco1
- solubility ([2]; buffer): 100 µM (≈ 36.2 µg/mL)
- IC50 [1]: 86.3 nM

Structure (SMILES): O=C(NCCCCNC(=O)NCc1ccco1)NCc1ccco1
- solubility ([2]; buffer): 225 µM (≈ 75.2 µg/mL)
- IC50 [1]: 1800 nM

Structure (SMILES): CCOC(=O)CNC(=O)NC1CC2CCC1(C)C2(C)C (stereo not given)
- solubility ([2]; buffer): > 2000 µM
- IC50 [1]: 2170 nM

Structure (SMILES): O=C(NCCCCNC(=O)NC1CC2C=CC1C2)NC1CC2C=CC1C2 (stereo not given)
- IC50 [1]: 21 nM

Structure (SMILES): O=C(NCc1ccco1)NCC12CC3CC(CC(C3)C1)C2
- solubility ([2]; buffer): 300 µM (≈ 86.5 µg/mL)
- IC50 [1]: 44.8 nM

Structure (SMILES): O=C(NCCCCCCCCCCNC(=O)NC1CC2C=CC1C2)NC1CC2C=CC1C2 (stereo not given)
- IC50 [1]: 0.4 nM

Structure (SMILES): O=C(Nc1ccc(OC(F)(F)F)cc1)NC1CC2CCC1C2 (stereo not given)
- IC50 [1]: 0.4 nM

Structure (SMILES): CC12CCC(NC(=O)N[C@H]3CC[C@H](Oc4ccc(C(=O)O)cc4)CC3)(OC1=O)C2(C)C (stereo not given in full)
- solubility ([2]; buffer): 300 µM (≈ 129 µg/mL)
- IC50 [1]: 35.3 nM

Structure (SMILES): CC1(C)C2CCC1(C)C(NC(=O)NCCCCNC(=O)NC1CC3CCC1(C)C3(C)C)C2 (stereo not given)
- solubility ([2]; buffer): 10 µM (≈ 4.47 µg/mL)
- IC50 [1]: 2.3 nM

Structure (SMILES): O=C(NCc1ccco1)Nc1ccccc1F
- solubility ([2]; buffer): 425 µM (≈ 99.5 µg/mL)
- IC50 [1]: 635 nM

Structure (SMILES): CC1(C)C2CCC1(C)C(NC(=O)Nc1ccccc1F)C2 (stereo not given)
- solubility ([2]; buffer): 225 µM (≈ 65.3 µg/mL)
- IC50 [1]: 14.4 nM

Structure (SMILES): O=C(Nc1ccccc1F)NC1CC2CCC1C2 (stereo not given)
- solubility ([2]; buffer): 325 µM (≈ 80.7 µg/mL)
- IC50 [1]: 6.8 nM

Structure (SMILES): O=C(NCCCCCCCCNC(=O)NCc1ccco1)NCc1ccco1
- solubility ([2]; buffer): 50 µM (≈ 19.5 µg/mL)

Structure (SMILES): CCCCCCCCNC(=O)NC1CC2CCC1(C)C2(C)C (stereo not given)
- solubility ([2]; buffer): 125 µM (≈ 38.6 µg/mL)
- IC50 [1]: 6.5 nM

Structure (SMILES): O=C(NC1CC2C=CC1C2)N[C@H]1CC[C@H](Oc2ccc(C(=O)O)cc2)CC1 (stereo not given in full)
- solubility ([2]; buffer): 350 µM (≈ 130 µg/mL)
- IC50 [1]: 1.5 nM

Structure (SMILES): CC1(C)C2CCC1(C)C(NC(=O)Nc1ccc(OC(F)(F)F)cc1)C2 (stereo not given)
- IC50 [1]: 2.5 nM

Structure (SMILES): CCOC(=O)CNC(=O)NC1CC2CCC1C2 (stereo not given)
- solubility ([2]; buffer): > 2000 µM
- IC50 [1]: 1580 nM

Structure (SMILES): CC1(C)[C@H]2CC[C@]1(C)C(NC(=O)Nc1ccccc1F)C2 (mixture of isomers)
- IC50 [1]: 3.7 nM

Structure (SMILES): O=C(NCC12CC3CC(CC(C3)C1)C2)NC1CC2C=CC1C2 (stereo not given)
- IC50 [1]: 0.7 nM

Structure (SMILES): O=C(Nc1ccc(OC(F)(F)F)cc1)N[C@H]1CC[C@H](Oc2ccc(C(=O)O)cc2)CC1
- solubility ([2]; sodium phosphate buffer, read-out: solubility): 5 µM (≈ 2.19 µg/mL)

Structure (SMILES): CC1(C)[C@@H]2CC[C@@]1(C)C(NC(=O)Nc1ccccc1F)C2 (mixture of isomers)
- solubility ([2]; buffer): 225 µM
- IC50 [1]: 50.6 nM

Structure (SMILES): O=C(NC1CC2C=CC1C2)NC1C2CC3CC(C2)CC1C3 (stereo not given)
- IC50 [1]: 0.9 nM

Structure (SMILES): CC1(C)C2CCC1(C)C(NC(=O)NCCCCCCCCNC(=O)NC1CC3CCC1(C)C3(C)C)C2 (stereo not given)
- solubility ([2]; buffer): 10 µM (≈ 5.03 µg/mL)
- IC50 [1]: 0.4 nM
